Test results from ChEMBL document CHEMBL1133663, “Synthesis and biological evaluation of 3,4-diaryloxazolones: A new class of orally active cyclooxygenase-2 inhibitors” (J Med Chem, 2000).
pIC50: −log10 of the molar value.

Each compound was assayed on Rattus norvegicus (assay: Effect on non perforated ulcers(NPU) at the dose of 100 mg/kg.).
Type: functional
Method in brief: (§1)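 Male Wistar rats (150-175 g), fed freely, 10/group, dosed orally once daily for 4 consecutive days in 0.5% methyl cellulose/0.1% Tween. Anaesthetised 24 h after last dose; cardiac blood taken for hemoglobin. Whole intestine opened and scored macroscopically for perforated and nonperforated ulcers (index 0-3); value is ulcer score per incidence (% animals with ulcers).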

Row | SMILES | Ulcer score
1 | NS(=O)(=O)c1ccc(-c2coc(=O)n2-c2ccccc2F)cc1 | 0
2 | NS(=O)(=O)c1ccc(-c2coc(=O)n2-c2ccc(C(F)(F)F)cc2)cc1 | 0
3 | Cc1oc(=O)n(-c2ccc(Cl)c(Cl)c2)c1-c1ccc(S(N)(=O)=O)cc1 | 0
4 | Cc1cccc(-n2c(-c3ccc(S(N)(=O)=O)cc3)coc2=O)c1 | 0
5 | NS(=O)(=O)c1ccc(-c2coc(=O)n2-c2ccc(F)cc2)cc1 | 0
6 | NS(=O)(=O)c1ccc(-c2coc(=O)n2-c2ccc(Cl)cc2)cc1 | 2.1
7 | NS(=O)(=O)c1ccc(-c2coc(=O)n2-c2ccccc2)cc1 | 0
8 | Cc1ccc(-n2c(-c3ccc(S(N)(=O)=O)cc3)coc2=O)cc1 | 0
9 | Cc1ccc(-c2cc(C(F)(F)F)nn2-c2ccc(S(N)(=O)=O)cc2)cc1 [CELECOXIB] | 0

These compounds were tested on Rattus norvegicus (assay: Effect on perforated ulcers(PU) at the dose of 100 mg/kg.).
Type: functional
Method in brief: as §1

Row | SMILES | Ulcer score
10 | NS(=O)(=O)c1ccc(-c2coc(=O)n2-c2ccccc2F)cc1 | 0
11 | NS(=O)(=O)c1ccc(-c2coc(=O)n2-c2ccc(C(F)(F)F)cc2)cc1 | 0
12 | Cc1oc(=O)n(-c2ccc(Cl)c(Cl)c2)c1-c1ccc(S(N)(=O)=O)cc1 | 0
13 | Cc1cccc(-n2c(-c3ccc(S(N)(=O)=O)cc3)coc2=O)c1 | 0
14 | NS(=O)(=O)c1ccc(-c2coc(=O)n2-c2ccc(F)cc2)cc1 | 0
15 | NS(=O)(=O)c1ccc(-c2coc(=O)n2-c2ccc(Cl)cc2)cc1 | 3
16 | NS(=O)(=O)c1ccc(-c2coc(=O)n2-c2ccccc2)cc1 | 0
17 | Cc1ccc(-n2c(-c3ccc(S(N)(=O)=O)cc3)coc2=O)cc1 | 0
18 | Cc1ccc(-c2cc(C(F)(F)F)nn2-c2ccc(S(N)(=O)=O)cc2)cc1 [CELECOXIB] | 0

The compounds below were run on Rattus norvegicus (assay: In vivo inhibition of carrageenan-induced hyperalgesia in rats).
Type: functional
Method in brief: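 Fasted male Wistar rats (200-230 g) given oral drug, then 0.1 mL 1% carrageenan into the left hind paw 1 h later. At 5 h, walking difficulty was scored 0-2 by a blinded observer. Percentage inhibition was taken against vehicle, and ED50 was found by linear regression over four doses (6-8 rats/group).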

Row | SMILES | ED50
19 | NS(=O)(=O)c1ccc(-c2coc(=O)n2-c2ccccc2F)cc1 | 2.7 mg/kg
20 | NS(=O)(=O)c1ccc(-c2coc(=O)n2-c2ccc(C(F)(F)F)cc2)cc1 | 8.1 mg/kg
21 | Cc1oc(=O)n(-c2ccc(Cl)c(Cl)c2)c1-c1ccc(S(N)(=O)=O)cc1 | 3 mg/kg
22 | Cc1cccc(-n2c(-c3ccc(S(N)(=O)=O)cc3)coc2=O)c1 | 7.2 mg/kg
23 | NS(=O)(=O)c1ccc(-c2coc(=O)n2-c2ccc(F)cc2)cc1 | 3.9 mg/kg
24 | NS(=O)(=O)c1ccc(-c2coc(=O)n2-c2ccc(Cl)cc2)cc1 | 0.5 mg/kg
25 | NS(=O)(=O)c1ccc(-c2coc(=O)n2-c2ccccc2)cc1 | 1.1 mg/kg
26 | Cc1ccc(-n2c(-c3ccc(S(N)(=O)=O)cc3)coc2=O)cc1 | 3.8 mg/kg
27 | Cc1ccc(-c2cc(C(F)(F)F)nn2-c2ccc(S(N)(=O)=O)cc2)cc1 [CELECOXIB] | 6.2 mg/kg

Each compound was assayed on Rattus norvegicus (assay: In vivo inhibition of carrageenan-induced air pouch in rats).
Type: functional
Method in brief: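 Air pouch made in fasted male Wistar rats (150-175 g, 6/group) by injecting 20 mL air subcutaneously on the back on day 0. Oral gavage on day 3, then 5 mL 0.4% carrageenan into the pouch 1 h later.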

Row | SMILES | ED35
28 | NS(=O)(=O)c1ccc(-c2coc(=O)n2-c2ccccc2F)cc1 | 1.6 mg/kg
29 | NS(=O)(=O)c1ccc(-c2coc(=O)n2-c2ccc(C(F)(F)F)cc2)cc1 | 2.6 mg/kg
30 | Cc1oc(=O)n(-c2ccc(Cl)c(Cl)c2)c1-c1ccc(S(N)(=O)=O)cc1 | 0.85 mg/kg
31 | Cc1cccc(-n2c(-c3ccc(S(N)(=O)=O)cc3)coc2=O)c1 | 0.47 mg/kg
32 | NS(=O)(=O)c1ccc(-c2coc(=O)n2-c2ccc(F)cc2)cc1 | 0.4 mg/kg
33 | NS(=O)(=O)c1ccc(-c2coc(=O)n2-c2ccc(Cl)cc2)cc1 | 1.2 mg/kg
34 | NS(=O)(=O)c1ccc(-c2coc(=O)n2-c2ccccc2)cc1 | 1.2 mg/kg
35 | Cc1ccc(-n2c(-c3ccc(S(N)(=O)=O)cc3)coc2=O)cc1 | 1.7 mg/kg
36 | Cc1ccc(-c2cc(C(F)(F)F)nn2-c2ccc(S(N)(=O)=O)cc2)cc1 [CELECOXIB] | 3 mg/kg

What follows are compounds tested against Prostaglandin G/H synthase 1 (Homo sapiens, UniProt P23219).
Chain of Prostaglandin G/H synthase 1 (P23219 whole entry): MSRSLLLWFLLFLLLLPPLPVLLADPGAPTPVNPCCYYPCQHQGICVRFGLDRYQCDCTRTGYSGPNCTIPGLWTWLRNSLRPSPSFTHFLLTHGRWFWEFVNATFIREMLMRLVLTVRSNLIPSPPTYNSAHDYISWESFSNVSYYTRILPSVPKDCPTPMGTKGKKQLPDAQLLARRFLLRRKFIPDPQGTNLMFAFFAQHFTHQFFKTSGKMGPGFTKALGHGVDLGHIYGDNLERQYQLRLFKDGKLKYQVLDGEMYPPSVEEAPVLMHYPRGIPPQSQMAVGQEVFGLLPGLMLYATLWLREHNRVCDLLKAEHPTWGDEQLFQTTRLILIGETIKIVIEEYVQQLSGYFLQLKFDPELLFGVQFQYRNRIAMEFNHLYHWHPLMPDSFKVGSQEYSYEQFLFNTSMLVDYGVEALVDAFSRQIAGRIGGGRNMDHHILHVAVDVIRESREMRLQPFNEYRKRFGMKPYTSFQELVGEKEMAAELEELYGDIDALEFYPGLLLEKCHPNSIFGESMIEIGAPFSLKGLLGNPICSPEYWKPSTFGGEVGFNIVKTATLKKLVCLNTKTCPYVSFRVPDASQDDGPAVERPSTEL

Row | SMILES | pIC50
37 | NS(=O)(=O)c1ccc(-c2coc(=O)n2-c2ccccc2F)cc1 | 4.55
38 | NS(=O)(=O)c1ccc(-c2coc(=O)n2-c2ccc(C(F)(F)F)cc2)cc1 | < 4.00
39 | Cc1oc(=O)n(-c2ccc(Cl)c(Cl)c2)c1-c1ccc(S(N)(=O)=O)cc1 | 5.06
40 | Cc1cccc(-n2c(-c3ccc(S(N)(=O)=O)cc3)coc2=O)c1 | 5.18
41 | NS(=O)(=O)c1ccc(-c2coc(=O)n2-c2ccc(F)cc2)cc1 | 4.88
42 | NS(=O)(=O)c1ccc(-c2coc(=O)n2-c2ccc(Cl)cc2)cc1 | 5.15
43 | NS(=O)(=O)c1ccc(-c2coc(=O)n2-c2ccccc2)cc1 | 4.61
44 | Cc1ccc(-n2c(-c3ccc(S(N)(=O)=O)cc3)coc2=O)cc1 | 4.96

Each compound was assayed on Rattus norvegicus (assay: In vivo inhibition of adjuvant arthritis in rats).
Type: functional

Row | SMILES | ED50
45 | NS(=O)(=O)c1ccc(-c2coc(=O)n2-c2ccccc2F)cc1 | 0.27 mg/kg
46 | NS(=O)(=O)c1ccc(-c2coc(=O)n2-c2ccc(C(F)(F)F)cc2)cc1 | 1 mg/kg
47 | Cc1oc(=O)n(-c2ccc(Cl)c(Cl)c2)c1-c1ccc(S(N)(=O)=O)cc1 | 1.6 mg/kg
48 | Cc1cccc(-n2c(-c3ccc(S(N)(=O)=O)cc3)coc2=O)c1 | 0.6 mg/kg
49 | NS(=O)(=O)c1ccc(-c2coc(=O)n2-c2ccc(F)cc2)cc1 | 0.6 mg/kg
50 | NS(=O)(=O)c1ccc(-c2coc(=O)n2-c2ccc(Cl)cc2)cc1 | 0.2 mg/kg
51 | NS(=O)(=O)c1ccc(-c2coc(=O)n2-c2ccccc2)cc1 | 0.15 mg/kg
52 | Cc1ccc(-n2c(-c3ccc(S(N)(=O)=O)cc3)coc2=O)cc1 | 0.34 mg/kg
53 | Cc1ccc(-c2cc(C(F)(F)F)nn2-c2ccc(S(N)(=O)=O)cc2)cc1 [CELECOXIB] | 0.5 mg/kg

These compounds were tested on Rattus norvegicus (assay: Inhibition of carrageenan paw edema in rats).
Type: functional
Method in brief: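 Fasted male Wistar rats (150-175 g, 6/group) dosed orally in 0.5% methyl cellulose/0.1% Tween (10 mL/kg). One hour later, 0.1 mL 1% carrageenan in saline was given subcutaneously into the left hind paw.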

Row | SMILES | ED35
54 | NS(=O)(=O)c1ccc(-c2coc(=O)n2-c2ccccc2F)cc1 | 1.7 mg/kg
55 | NS(=O)(=O)c1ccc(-c2coc(=O)n2-c2ccc(C(F)(F)F)cc2)cc1 | 2.4 mg/kg
56 | Cc1oc(=O)n(-c2ccc(Cl)c(Cl)c2)c1-c1ccc(S(N)(=O)=O)cc1 | 4.4 mg/kg
57 | Cc1cccc(-n2c(-c3ccc(S(N)(=O)=O)cc3)coc2=O)c1 | 0.9 mg/kg
58 | NS(=O)(=O)c1ccc(-c2coc(=O)n2-c2ccc(F)cc2)cc1 | 2 mg/kg
59 | NS(=O)(=O)c1ccc(-c2coc(=O)n2-c2ccc(Cl)cc2)cc1 | 1.6 mg/kg
60 | NS(=O)(=O)c1ccc(-c2coc(=O)n2-c2ccccc2)cc1 | 0.4 mg/kg
61 | Cc1ccc(-n2c(-c3ccc(S(N)(=O)=O)cc3)coc2=O)cc1 | 0.7 mg/kg
62 | Cc1ccc(-c2cc(C(F)(F)F)nn2-c2ccc(S(N)(=O)=O)cc2)cc1 [CELECOXIB] | 1.1 mg/kg

The compounds below were run on Rattus norvegicus (assay: In vivo inhibition of pyresis in rats).
Type: functional
Method in brief: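 Male Wistar rats (180-200 g, 6/group) were injected subcutaneously with 15% yeast extract in saline ([…]) and fasted overnight. Next morning rectal temperature was taken, and oral dosing followed 1 h later. Temperature was recorded hourly for 5 h.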

Row | SMILES | ED50
63 | NS(=O)(=O)c1ccc(-c2coc(=O)n2-c2ccccc2F)cc1 | 1.2 mg/kg
64 | NS(=O)(=O)c1ccc(-c2coc(=O)n2-c2ccc(C(F)(F)F)cc2)cc1 | 11 mg/kg
65 | Cc1oc(=O)n(-c2ccc(Cl)c(Cl)c2)c1-c1ccc(S(N)(=O)=O)cc1 | 8.7 mg/kg
66 | Cc1cccc(-n2c(-c3ccc(S(N)(=O)=O)cc3)coc2=O)c1 | 1.8 mg/kg
67 | NS(=O)(=O)c1ccc(-c2coc(=O)n2-c2ccc(F)cc2)cc1 | 2.4 mg/kg
68 | NS(=O)(=O)c1ccc(-c2coc(=O)n2-c2ccc(Cl)cc2)cc1 | 2.3 mg/kg
69 | NS(=O)(=O)c1ccc(-c2coc(=O)n2-c2ccccc2)cc1 | 0.5 mg/kg
70 | Cc1ccc(-n2c(-c3ccc(S(N)(=O)=O)cc3)coc2=O)cc1 | 3.3 mg/kg
71 | Cc1ccc(-c2cc(C(F)(F)F)nn2-c2ccc(S(N)(=O)=O)cc2)cc1 [CELECOXIB] | 0.6 mg/kg

Organism: Rattus norvegicus
Assay: Hemoglobin levels in the different assays ranged from 11.5-14.7 g/dl.
Type: functional

Row | SMILES | Hgb levels
72 | NS(=O)(=O)c1ccc(-c2coc(=O)n2-c2ccccc2F)cc1 | 11.6 g/dL
73 | NS(=O)(=O)c1ccc(-c2coc(=O)n2-c2ccc(C(F)(F)F)cc2)cc1 | 11.5 g/dL
74 | Cc1oc(=O)n(-c2ccc(Cl)c(Cl)c2)c1-c1ccc(S(N)(=O)=O)cc1 | 14.6 g/dL
75 | Cc1cccc(-n2c(-c3ccc(S(N)(=O)=O)cc3)coc2=O)c1 | 12.8 g/dL
76 | NS(=O)(=O)c1ccc(-c2coc(=O)n2-c2ccc(F)cc2)cc1 | 12.6 g/dL
77 | NS(=O)(=O)c1ccc(-c2coc(=O)n2-c2ccc(Cl)cc2)cc1 | 12.5 g/dL
78 | NS(=O)(=O)c1ccc(-c2coc(=O)n2-c2ccccc2)cc1 | 14.8 g/dL
79 | Cc1ccc(-n2c(-c3ccc(S(N)(=O)=O)cc3)coc2=O)cc1 | 12.9 g/dL
80 | Cc1ccc(-c2cc(C(F)(F)F)nn2-c2ccc(S(N)(=O)=O)cc2)cc1 [CELECOXIB] | 13.2 g/dL
